# Tests used:
# Conditions in all cases: in vivo
# Rattus norvegicus [1] = species: Rattus norvegicus; assay: Biodistribution of Gd-LDTA (conjugated with mannose BSA) protein using [111In]- in mature female Sprague-Dawley rat colon after injecting for 4 hour.; type: ADME, organism-based
# Summary of the method: (§1)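 Conjugate of SCN-LDTPA with BSA, mannosylated BSA or galactosylated BSA (10 equiv chelate, pH 9 bicine, RT 24 h; FPLC-purified) was labelled with 340 μCi 111In acetate at pH 5.5 for 45 min. It was then gel-filtered (Biospin-6) and checked for purity by FPLC. Mature female Sprague-Dawley rats received 19 μg of conjugate. Four rats per time point (1, 4, 24, 48 h) were killed; blood, liver, bone, kidney and colon were taken and %ID/organ was calculated.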
# Rattus norvegicus [2] = species: Rattus norvegicus; assay: Biodistribution of Gd-LDTA (conjugated with mannose BSA) protein using [111In]- in mature female Sprague-Dawley rat colon after injecting for 48 hour.; type: ADME, organism-based
# Rattus norvegicus [3] = species: Rattus norvegicus; assay: Biodistribution of In-LDTA (conjugated with BSA) protein using [111In]- in mature female Sprague-Dawley rat bone after injecting for 4 hour.; type: ADME, organism-based, Bone element
# Summary of the method: (§2)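 SCN-LDTPA was coupled (pH 9 bicine, 24 h, RT) to BSA, mannosylated BSA or galactosylated BSA and FPLC-purified. The conjugate (400 μg) was labeled with 340 μCi 111In acetate at pH 5.5 for 45 min and gel-filtered. Mature female Sprague-Dawley rats received 19 μg of conjugate; four rats per time point. Blood, liver, bone, kidney and colon were taken and reported as %ID/organ.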
# Rattus norvegicus [4] = species: Rattus norvegicus; assay: Biodistribution of Gd-LDTA (conjugated with mannose BSA) protein using [111In]- in mature female Sprague-Dawley rat kidney after injecting for 96 hour.; type: ADME, organism-based
# Rattus norvegicus [5] = species: Rattus norvegicus; assay: Biodistribution of In-LDTA (conjugated with BSA) protein using [111In]- in mature female Sprague-Dawley rat colon after injecting for 24 hour.; type: ADME, organism-based; summary of the method: as §2
# Rattus norvegicus [6] = species: Rattus norvegicus; assay: Biodistribution of In-LDTA (conjugated with BSA) protein using [111In]- in mature female Sprague-Dawley rat colon after injecting for 1 hour.; type: ADME, organism-based; summary of the method: as §2
# Rattus norvegicus [7] = species: Rattus norvegicus; assay: Biodistribution of In-LDTA (conjugated with mannoseBSA) protein using [111In]- in mature female Sprague-Dawley rat colon after injecting for 48 hour.; type: ADME, organism-based; summary of the method: as §2
# Rattus norvegicus [8] = species: Rattus norvegicus; assay: Biodistribution of In-LDTA (conjugated with galactose BSA)protein using [111In]- in mature female Sprague-Dawley rat bone after injecting for 4 hour.; type: ADME, organism-based, Bone element; summary of the method: as §2
# Rattus norvegicus [9] = species: Rattus norvegicus; assay: Biodistribution of In-LDTA (conjugated with galactose BSA)protein using [111In]- in mature female Sprague-Dawley rat colon after injecting for 1 hour.; type: ADME, organism-based; summary of the method: as §2
# Rattus norvegicus [10] = species: Rattus norvegicus; assay: Biodistribution of In-LDTA (conjugated with galactose BSA)protein using [111In]- in mature female Sprague-Dawley rat kidney after injecting for 1 hour.; type: ADME, organism-based; summary of the method: as §2
# Rattus norvegicus [11] = species: Rattus norvegicus; assay: Biodistribution of In-LDTA (conjugated with mannoseBSA) protein using [111In]- in mature female Sprague-Dawley rat bone after injecting for 24 hour.; type: ADME, organism-based, Bone element; summary of the method: as §2
# Rattus norvegicus [12] = species: Rattus norvegicus; assay: Biodistribution of Gd-LDTA (conjugated with mannose BSA) protein using [111In]- in mature female Sprague-Dawley rat bone marrow after injecting for 48 hour.; type: ADME, organism-based
# Rattus norvegicus [13] = species: Rattus norvegicus; assay: Biodistribution of In-LDTA (conjugated with mannoseBSA) protein using [111In]- in mature female Sprague-Dawley rat liver after injecting for 4 hour.; type: ADME, organism-based; summary of the method: as §2
# Rattus norvegicus [14] = species: Rattus norvegicus; assay: Biodistribution of In-LDTA (conjugated with mannoseBSA) protein using [111In]- in mature female Sprague-Dawley rat liver after injecting for 48 hr.; type: ADME, organism-based; summary of the method: as §2
# Rattus norvegicus [15] = species: Rattus norvegicus; assay: Biodistribution of In-LDTA (conjugated with mannoseBSA)protein using [111In]- in mature female Sprague-Dawley rat blood after injecting for 4 hour.; type: ADME, organism-based; summary of the method: as §2
# Rattus norvegicus [16] = species: Rattus norvegicus; assay: Biodistribution of In-LDTA (conjugated with mannoseBSA) protein using [111In]- in mature female Sprague-Dawley rat kidney after injecting for 4 hour.; type: ADME, organism-based; summary of the method: as §2
# Rattus norvegicus [17] = species: Rattus norvegicus; assay: Biodistribution of Gd-DTA (conjugated with BSA)protein using [111In]- in mature female Sprague-Dawley rat kidney after injecting for 96 hour.; type: ADME, organism-based
# Rattus norvegicus [18] = species: Rattus norvegicus; assay: Biodistribution of Gd-DTA (conjugated with BSA)protein using [111In]- in mature female Sprague-Dawley rat liver after injecting for 1 hour.; type: ADME, organism-based; summary of the method: as §1
# Rattus norvegicus [19] = species: Rattus norvegicus; assay: Biodistribution of Gd-DTA (conjugated with BSA)protein using [111In]- in mature female Sprague-Dawley rat liver after injecting for 24 hour.; type: ADME, organism-based; summary of the method: as §1
# Rattus norvegicus [20] = species: Rattus norvegicus; assay: Biodistribution of Gd-LDTA (conjugated with galactose BSA) protein using [111In]- in mature female Sprague-Dawley rat blood after injecting for 1 hour.; type: ADME, organism-based; summary of the method: as §1
# Rattus norvegicus [21] = species: Rattus norvegicus; assay: Biodistribution of Gd-DTA (conjugated with BSA)protein using [111In]- in mature female Sprague-Dawley rat liver after injecting for 48 hour.; type: ADME, organism-based; summary of the method: as §1
# Rattus norvegicus [22] = species: Rattus norvegicus; assay: Biodistribution of Gd-DTA (conjugated with BSA)protein using [111In]- in mature female Sprague-Dawley rat blood after injecting for 96 hour.; type: ADME, organism-based
# Rattus norvegicus [23] = species: Rattus norvegicus; assay: Biodistribution of Gd-LDTA (conjugated with galactose BSA) protein using [111In]- in mature female Sprague-Dawley rat blood after injecting for 24 hour.; type: ADME, organism-based; summary of the method: as §1
# Rattus norvegicus [24] = species: Rattus norvegicus; assay: Biodistribution of Gd-LDTA (conjugated with galactose BSA) protein using [111In]- in mature female Sprague-Dawley rat bone marrow after injecting for 24 hour.; type: ADME, organism-based
# Rattus norvegicus [25] = species: Rattus norvegicus; assay: Biodistribution of Gd-LDTA (conjugated with galactose BSA) protein using [111In]- in mature female Sprague-Dawley rat colon after injecting for 48 hour.; type: ADME, organism-based; summary of the method: as §1
# Rattus norvegicus [26] = species: Rattus norvegicus; assay: Biodistribution of Gd-LDTA (conjugated with galactose BSA) protein using [111In]- in mature female Sprague-Dawley rat kidney after injecting for 24 hour.; type: ADME, organism-based; summary of the method: as §1
# Rattus norvegicus [27] = species: Rattus norvegicus; assay: Biodistribution of Gd-LDTA (conjugated with galactose BSA) protein using [111In]- in mature female Sprague-Dawley rat kidney after injecting for 4 hour.; type: ADME, organism-based; summary of the method: as §1
# Rattus norvegicus [28] = species: Rattus norvegicus; assay: Biodistribution of Gd-LDTA (conjugated with galactose BSA) protein using [111In]- in mature female Sprague-Dawley rat kidney after injecting for 96 hour.; type: ADME, organism-based
# Rattus norvegicus [29] = species: Rattus norvegicus; assay: Biodistribution of Gd-LDTA (conjugated with galactose BSA) protein using [111In]- in mature female Sprague-Dawley rat liver after injecting for 48 hour.; type: ADME, organism-based; summary of the method: as §1
# Rattus norvegicus [30] = species: Rattus norvegicus; assay: Biodistribution of Gd-LDTA (conjugated with mannose BSA) protein using [111In]- in mature female Sprague-Dawley rat bone after injecting for 48 hour.; type: ADME, organism-based, Bone element; summary of the method: as §1
# Rattus norvegicus [31] = species: Rattus norvegicus; assay: Biodistribution of Gd-LDTA (conjugated with mannose BSA) protein using [111In]- in mature female Sprague-Dawley rat blood after injecting for 48 hour.; type: ADME, organism-based; summary of the method: as §1
# Rattus norvegicus [32] = species: Rattus norvegicus; assay: Biodistribution of In-LDTA (conjugated with galactose BSA)protein using [111In]- in mature female Sprague-Dawley rat kidney after injecting for 48 hour.; type: ADME, organism-based; summary of the method: as §2
# Rattus norvegicus [33] = species: Rattus norvegicus; assay: Biodistribution of Gd-DTA (conjugated with BSA)protein using [153Gd]- in mature female Sprague-Dawley rat bone marrow after injecting for 4 hour.
# Rattus norvegicus [34] = species: Rattus norvegicus; assay: Biodistribution of Gd-DTA (conjugated with BSA)protein using [153Gd]- in mature female Sprague-Dawley rat bone marrow after injecting for 24 hour.
# Rattus norvegicus [35] = species: Rattus norvegicus; assay: Biodistribution of Gd-LDTA (conjugated with galactose BSA) protein using [153Gd]- in mature female Sprague-Dawley rat blood after injecting for 48 hour.
smiles,measurement,setting,value
Nc1ccc(CC(C(=O)O)N(CCN(CC(=O)O)CC(=O)O)CCN(CC(=O)O)CC(=O)O)cc1 (stereo not given),ID/organ,Rattus norvegicus [1],0.327%
same,ID/organ,Rattus norvegicus [2],0.21%
same,ID/organ,Rattus norvegicus [3],19.1%
same,ID/organ,Rattus norvegicus [4],0.405%
same,ID/organ,Rattus norvegicus [5],2.87%
same,ID/organ,Rattus norvegicus [6],0.86%
same,ID/organ,Rattus norvegicus [7],0.542%
same,ID/organ,Rattus norvegicus [8],0.329%
same,ID/organ,Rattus norvegicus [9],0.0098%
same,ID/organ,Rattus norvegicus [10],0.0446%
same,ID/organ,Rattus norvegicus [11],8.9%
same,ID/organ,Rattus norvegicus [12],1.77%
same,ID/organ,Rattus norvegicus [13],87.6%
same,ID/organ,Rattus norvegicus [14],61%
same,ID/organ,Rattus norvegicus [15],0.149%
same,ID/organ,Rattus norvegicus [16],0.244%
same,ID/organ,Rattus norvegicus [17],2.73%
same,ID/organ,Rattus norvegicus [18],14.2%
same,ID/organ,Rattus norvegicus [19],20%
same,ID/organ,Rattus norvegicus [20],0.207%
same,ID/organ,Rattus norvegicus [21],17.4%
same,ID/organ,Rattus norvegicus [22],0.418%
same,ID/organ,Rattus norvegicus [23],0.02%
same,ID/organ,Rattus norvegicus [24],0.04%
same,ID/organ,Rattus norvegicus [25],35.3%
same,ID/organ,Rattus norvegicus [26],0.14%
same,ID/organ,Rattus norvegicus [27],0.105%
same,ID/organ,Rattus norvegicus [28],0.193%
same,ID/organ,Rattus norvegicus [29],34.8%
same,ID/organ,Rattus norvegicus [30],20.4%
same,ID/organ,Rattus norvegicus [31],0.04%
same,ID/organ,Rattus norvegicus [32],0.14%
same,ID/organ,Rattus norvegicus [33],1.75%
same,ID/organ,Rattus norvegicus [34],3.07%
same,ID/organ,Rattus norvegicus [35],0.037%
